Laboratory results from ChEMBL document CHEMBL1135442, “6-Chloropyridazin-3-yl derivatives active as nicotinic agents: synthesis, binding, and modeling studies” (J Med Chem, 2002).

Assay: Inhibition of [3H]cytisine binding to rat cerebral cortical membrane neuronal Nicotinic acetylcholine receptor
Summary of the method: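 Rat cerebral cortical membranes, thawed, washed, resuspended in Tris-HCl 50 mM buffer with NaCl 120, KCl 5, MgCl2 1, CaCl2 2.5 mM (pH 7.4 at 4 °C), centrifuged 45000g 20 min. 150-200 µg protein incubated with 0.7 nM [3H]-(-)-cytisine and varied test concentrations, 75 min at 4 °C, triplicate. Nonspecific binding defined with 10 µM (-)-nicotine. Ki values reported.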

Row | Compound | Ki
1 | CN1CCN(c2ccc(Cl)nn2)CC1 | 14 nM
2 | Clc1ccc(N2CCNCC2)nn1 | 32 nM
3 | C[N+]1(C)C2CCC1CN(c1ccc(Cl)nn1)C2 | 2.3 nM
4 | CN1CCCN(c2ccc(Cl)nn2)CC1 | 220 nM
5 | C[N+]1(C)CCCN(c2ccc(Cl)nn2)CC1 | 120 nM
6 | Clc1ccc(N2CC3CCC(C2)N3)nn1 | 4.1 nM
7 | Clc1ccc(N2CCCNCC2)nn1 | 1.5 nM
8 | CN1C2CCC1CN(c1ccc(Cl)nn1)C2 | 39 nM
